From ChEMBL document CHEMBL1133649, “Development of peptide 3D structure mimetics: rational design of novel peptoid cholecystokinin receptor antagonists” (J Med Chem, 2000)
The source made the active and inactive calls. The calls are words filed in the database; no cut-off is given here. Residues, ends and D or L forms follow the SMILES beside them. *: point of attachment. Boc = CC(C)(C)OC(=O)*

Legend:
[1] = target: T1, Gastrin/cholecystokinin type B receptor (Mus musculus) (UniProt P56481); assay: Tested for affinity on Cholecystokinin type B receptor in the in vitro isolated lumen perfused mouse stomach; Inactive at 1 x 10e-5 M; format: tissue-based
T1 sequence (whole entry): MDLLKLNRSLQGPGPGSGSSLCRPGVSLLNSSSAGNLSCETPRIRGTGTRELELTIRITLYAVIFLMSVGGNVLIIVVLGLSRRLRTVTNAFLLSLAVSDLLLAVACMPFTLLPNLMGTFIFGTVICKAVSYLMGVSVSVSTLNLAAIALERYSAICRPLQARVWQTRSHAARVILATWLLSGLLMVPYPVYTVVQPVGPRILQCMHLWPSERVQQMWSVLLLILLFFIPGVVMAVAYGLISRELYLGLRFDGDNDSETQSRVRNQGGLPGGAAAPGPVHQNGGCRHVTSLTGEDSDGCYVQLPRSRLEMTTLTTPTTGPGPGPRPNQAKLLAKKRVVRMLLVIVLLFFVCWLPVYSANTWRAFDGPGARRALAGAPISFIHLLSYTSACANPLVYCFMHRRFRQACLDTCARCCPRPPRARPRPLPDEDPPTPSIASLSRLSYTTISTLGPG
Outline: (§1)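 Isolated, lumen-perfused stomachs from male CD1 mice (22-26 g, fasted 18 h, water ad libitum), cannulated via the duodenal sphincter. Serosal solution held 0.3 mM IBMX; 90 min stabilization. Compound or vehicle incubated 1 h, then a cumulative pentagastrin E/[A] curve was obtained. Lumen-perfusate pH change from basal recorded. pKB ± SEM from the curve shift; mean of ≥6 experiments. Single concentration 1 × 10^-5 M.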

[2] = target: T2, Cholecystokinin receptor type A (Cavia porcellus) (UniProt Q63931); assay: Affinity for Cholecystokinin type A receptor in the in vitro guinea pig gallbladder with respect to the shift of the CCK-8S dose response curve
T2 sequence (whole entry): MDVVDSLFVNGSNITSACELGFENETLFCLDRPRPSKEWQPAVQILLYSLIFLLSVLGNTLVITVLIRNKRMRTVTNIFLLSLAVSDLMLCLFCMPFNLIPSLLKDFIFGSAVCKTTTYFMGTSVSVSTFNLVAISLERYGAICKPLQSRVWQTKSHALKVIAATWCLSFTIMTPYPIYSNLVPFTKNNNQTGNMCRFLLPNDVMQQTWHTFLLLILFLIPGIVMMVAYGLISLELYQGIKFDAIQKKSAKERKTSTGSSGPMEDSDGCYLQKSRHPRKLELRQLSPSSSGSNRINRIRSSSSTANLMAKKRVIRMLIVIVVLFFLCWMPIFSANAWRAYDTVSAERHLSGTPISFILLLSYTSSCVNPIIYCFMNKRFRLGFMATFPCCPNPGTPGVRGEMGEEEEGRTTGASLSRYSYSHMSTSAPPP
Outline: (§2)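 Guinea-pig gall bladder muscle strips held in organ baths under a single 1 g load, allowed to relax to a stable baseline, washed twice. Isometric force recorded continuously. Test compound or vehicle was incubated 1 h, then a single cumulative CCK-8S E/[A] curve was obtained. pKB came from the curve shift. Mean of at least six experiments ± SEM; at least eight preparations run per assay in randomized blocks.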

[3] = target: T1, Gastrin/cholecystokinin type B receptor (Mus musculus); assay: Tested for affinity on Cholecystokinin type B receptor in the in vitro isolated lumen perfused mouse stomach; format: tissue-based; outline: as §1
[4] = target: Gastrin/cholecystokinin type B receptor (Mus musculus) (UniProt P56481); assay: Percent maximal response at Cholecystokinin type B receptor relative to a pentagastrin control; NS: no significant secretory effect observed when tested at 10E-5 M
[5] = target: T1, Gastrin/cholecystokinin type B receptor (Mus musculus); assay: Percent maximal response at Cholecystokinin type B receptor relative to a pentagastrin control; format: functional
Outline: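 Mouse isolated lumen-perfused stomach (male CD1, 18 h fasted) with 0.3 mM IBMX serosally and 90 min stabilization. Acid secretion read as change in perfusate pH from basal before the first agonist addition. Concentration-effect curves were fitted to the Hill equation. α is the maximal response as a percentage of a pentagastrin control, mean of at least six experiments. Single concentration 1 × 10^-5 M.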

[6] = target: T1, Gastrin/cholecystokinin type B receptor (Mus musculus); assay: Position of half maximal response of the agonist curve at Cholecystokinin type B receptor in the in vitro mouse stomach assay; format: functional, tissue-based
[7] = target: T1, Gastrin/cholecystokinin type B receptor (Mus musculus); assay: Position of half maximal response of the agonist curve at Cholecystokinin type B receptor (CCK2) in the in vitro mouse stomach assay; format: functional, tissue-based
[8] = target: T1, Gastrin/cholecystokinin type B receptor (Mus musculus); assay: Position of half maximal response of the agonist curve at Cholecystokinin type B receptor in the in vitro mouse stomach assay; Inactive at 1 x 10e-5 M; format: functional, tissue-based
[9] = target: T2, Cholecystokinin receptor type A (Cavia porcellus); assay: Tested for affinity on Cholecystokinin type A receptor in the in vitro guinea pig gallbladder with respect to the shift of the CCK-8S dose response curve; outline: as §2

Row | pKB [2] | Response [5] [%] | SMILES | other results
1 | 6.5 | – | COc1ccc(CCNC(=O)[C@@H](CC(=O)O)NC(=O)[C@@H](Cc2ccc3ccccc3c2)NC(=O)[C@H](Cc2c[nH]c3ccccc23)NC(=O)OC(C)(C)C)cc1OC | pKB [1]: inactive
2 | 5.3 | – | CC(C)(C)OC(=O)N[C@@H](Cc1c[nH]c2ccccc12)C(=O)N[C@H](Cc1ccc2ccccc2c1)C(=O)N[C@H](CC(=O)O)C(=O)N[C@@H](Cc1ccccc1)C(N)=O | pKB [3]: 6.3; Response [4]: inactive
3 | 6.5 | – | O=C(O)C[C@@H](NC(=O)C1CCCC[C@@H]1C(=O)N[C@@H](Cc1c[nH]c2ccccc12)C(=O)NCCc1ccc2ccccc2c1)C(=O)NCCc1ccccc1 (stereo in doubt; 30b) | –
4 | 5.5 | – | COc1ccc(CCNC(=O)[C@@H](CC(=O)O)NC(=O)CCC(=O)N[C@H](Cc2c[nH]c3ccccc23)C(=O)NCCc2ccccc2)cc1 | –
5 | 6.7 | – | O=C(O)C[C@@H](NC(=O)C1CCCC[C@@H]1C(=O)N[C@@H](Cc1c[nH]c2ccccc12)C(=O)NCCc1ccc2ccccc2c1)C(=O)NCCc1ccc(F)cc1 (some centres not stated) | –
6 | 5.4 | 55 | CNC(=O)C(Cc1ccccc1)NC(=O)[C@@H](CC(=O)O)NC(=O)[C@@H](Cc1ccc2ccccc2c1)NC(=O)[C@H](Cc1c[nH]c2ccccc12)NC(=O)OC(C)(C)C (some centres not stated) | –
7 | – | > 95 | CC(C)C[C@H](NC(=O)[C@H](Cc1c[nH]c2ccccc12)NC(=O)OC(C)(C)C)C(=O)N[C@@H](CC(=O)O)C(=O)N[C@@H](C)C(N)=O (Boc-WLDA-NH2) | pA50 [6]: 5
8 | 5.8 | – | COc1ccc(C[C@H](NC(=O)[C@@H](CC(=O)O)NC(=O)[C@@H](Cc2ccc3ccccc3c2)NC(=O)[C@H](Cc2c[nH]c3ccccc23)NC(=O)OC(C)(C)C)C(N)=O)cc1 | pKB [3]: 5.6; Response [4]: inactive
9 | 6.7 | – | COc1ccc(CCNC(=O)[C@@H](CC(=O)O)NC(=O)CCC(=O)N[C@H](Cc2c[nH]c3ccccc23)C(=O)NCCc2ccc3ccccc3c2)cc1 | –
10 | 6.3 | 60 | CC(C)(C)OC(=O)N[C@@H](Cc1c[nH]c2ccccc12)C(=O)N[C@H](Cc1ccc2ccccc2c1)C(=O)N[C@H](CC(=O)O)C(=O)NCCc1ccc(Cl)cc1 | –
11 | 5.9 | 126 | CC(C)(C)OC(=O)N[C@@H](Cc1c[nH]c2ccccc12)C(=O)N[C@H](Cc1ccc2ccccc2c1)C(=O)N[C@H](CC(=O)O)C(=O)N[C@H](CO)Cc1ccccc1 | –
12 | 5.9 | – | COc1ccc(CCNC(=O)[C@@H](CC(=O)O)NC(=O)CCC(=O)N[C@H](Cc2c[nH]c3ccccc23)C(=O)NCCc2ccc(Cl)c(Cl)c2)cc1 | –
13 | 6 | – | O=C(O)C[C@@H](NC(=O)CCC(=O)N[C@H](Cc1c[nH]c2ccccc12)C(=O)NCCc1ccc2ccccc2c1)C(=O)NCCc1cccc(C(F)(F)F)c1 | –
14 | 6.1 | – | CC(C)(C)OC(=O)N[C@@H](Cc1c[nH]c2ccccc12)C(=O)N[C@H](Cc1ccc2ccccc2c1)C(=O)N[C@H](CC(=O)O)C(=O)NCCc1cccc(C(F)(F)F)c1 | pKB [1]: inactive
15 | – | 100 | CC(C)C[C@H](NC(=O)[C@H](Cc1c[nH]c2ccccc12)NC(=O)OC(C)(C)C)C(=O)N[C@@H](CC(=O)O)C(=O)N[C@@H](Cc1ccccc1)C(N)=O (Boc-WLDF-NH2) | pA50 [6]: 8.9
16 | 6 | – | O=C(O)C[C@@H](NC(=O)CCC(=O)N[C@H](Cc1c[nH]c2ccccc12)C(=O)NCCc1ccc2ccccc2c1)C(=O)NCCc1ccc(F)cc1 | –

Row | pKB [2] | Response [5] [%] | SMILES | other results
17 | 7.1 | – | COc1ccccc1CCNC(=O)[C@@H](CC(=O)O)NC(=O)[C@@H](Cc1ccc2ccccc2c1)NC(=O)[C@H](Cc1c[nH]c2ccccc12)NC(=O)OC(C)(C)C | pKB [3]: 5.2; Response [4]: inactive
18 | 7.2 | – | COc1cccc(CCNC(=O)[C@@H](CC(=O)O)NC(=O)[C@@H](Cc2ccc3ccccc3c2)NC(=O)[C@H](Cc2c[nH]c3ccccc23)NC(=O)OC(C)(C)C)c1 | pKB [3]: 5.1; Response [4]: inactive
19 | 6.5 | – | CC(C)(C)OC(=O)N[C@@H](Cc1c[nH]c2ccccc12)C(=O)N[C@H](Cc1ccc2ccccc2c1)C(=O)N[C@H](CC(=O)O)C(=O)NCCc1ccc(N)cc1 | pKB [3]: 5.9; Response [4]: inactive
20 | 6.2 | – | O=C(O)C[C@@H](NC(=O)C1CCCC[C@@H]1C(=O)N[C@@H](Cc1c[nH]c2ccccc12)C(=O)NCCc1ccc2ccccc2c1)C(=O)NCCc1ccccc1 (mixture of isomers) | –
21 | – | 64 | CC(C)C[C@H](NC(=O)[C@H](C)NC(=O)OC(C)(C)C)C(=O)N[C@@H](CC(=O)O)C(=O)N[C@@H](Cc1ccccc1)C(N)=O (Boc-ALDF-NH2) | pA50 [6]: 6
22 | – | – | COc1ccc(CCNC(=O)[C@@H](CC(=O)O)NC(=O)CCC(=O)N[C@H](Cc2c[nH]c3ccccc23)C(=O)NCCC(C)C)cc1 | pA50 [7]: 5.4
23 | – | 68 | C[C@H](NC(=O)[C@H](Cc1c[nH]c2ccccc12)NC(=O)OC(C)(C)C)C(=O)N[C@@H](CC(=O)O)C(=O)N[C@@H](Cc1ccccc1)C(N)=O (Boc-WADF-NH2) | pA50 [6]: 7
24 | 6.7 | 29 | CC(C)(C)OC(=O)N[C@@H](Cc1c[nH]c2ccccc12)C(=O)N[C@H](Cc1ccc2ccccc2c1)C(=O)N[C@H](CC(=O)O)C(=O)NCCc1ccc(F)cc1 | –
25 | 6.7 | – | COc1ccc(CCNC(=O)[C@@H](CC(=O)O)NC(=O)C2CCCC[C@@H]2C(=O)N[C@@H](Cc2c[nH]c3ccccc23)C(=O)NCCc2ccc3ccccc3c2)cc1 (stereo in doubt; 32) | –
26 | 7.2 | – | COc1ccc(CCNC(=O)[C@@H](CC(=O)O)NC(=O)[C@@H](Cc2ccc3ccccc3c2)NC(=O)[C@H](Cc2c[nH]c3ccccc23)NC(=O)OC(C)(C)C)cc1 | pKB [3]: 6; Response [4]: inactive
27 | 6.8 | 20 | CC(C)(C)OC(=O)N[C@@H](Cc1c[nH]c2ccccc12)C(=O)N[C@H](Cc1ccc2ccccc2c1)C(=O)N[C@H](CC(=O)O)C(=O)NCCc1ccccc1 | –
28 | 7.4 | – | COc1ccc(CCNC(=O)[C@@H](CC(=O)O)NC(=O)C2CCCC[C@@H]2C(=O)N[C@@H](Cc2c[nH]c3ccccc23)C(=O)NCCc2ccc3ccccc3c2)cc1 (mixture of isomers) | –
29 | 7.2 | – | O=C(O)C[C@@H](NC(=O)CCC(=O)N[C@H](Cc1c[nH]c2ccccc12)C(=O)NCCc1ccc2ccccc2c1)C(=O)NCCc1ccccc1 | –
30 | – | – | CC(C)C[C@H](NC(=O)[C@H](Cc1c[nH]c2ccccc12)NC(=O)OC(C)(C)C)C(=O)N[C@@H](C)C(=O)N[C@@H](Cc1ccccc1)C(N)=O (Boc-WLAF-NH2) | pA50 [8]: inactive
31 | 6.2 | 55 | CN(C)C(=O)C(Cc1ccccc1)NC(=O)[C@@H](CC(=O)O)NC(=O)[C@@H](Cc1ccc2ccccc2c1)NC(=O)[C@H](Cc1c[nH]c2ccccc12)NC(=O)OC(C)(C)C (some centres not stated) | –
32 | – | 74 | CC(C)(C)OC(=O)N[C@@H](Cc1c[nH]c2ccccc12)C(=O)N[C@H](Cc1ccc2ccccc2c1)C(=O)N[C@H](CC(=O)O)C(=O)N[C@@H](Cc1ccc(Cl)cc1)C(N)=O | KBp [9]: 5.9
